Sampled rows, rich in hits. Any-hit rate of the full collection: about 2.3%.
TAAR1 agonist: human TAAR1 agonism | CHO RD-HGA16 TAAR1, Fluo-8 calcium fluorescence; vehicle wells 0%, saturating PEA agonist 100% | Q96RJ0 | AID 624467 | activation, % at 3 µM | actives 0.99% (n = 360,000);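 active = activation above the mean activation of all test compounds in the run plus 3 SD, cut at about 38% in these data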
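Benchmarks: low control DMSO, high control PEA (EC100); System: CHO RD-HGA16 cells carrying human TAAR1 plus Gα16; Detection: Fluo-8 fluorescence, 5 s baseline then 140 s kinetic read; Schedule: 17-24 h plating, Fluo-8 75 min 37 °C, 30 min RT; Read-out basis: % activation from peak over basal fluorescence ratio, DMSO-to-PEA scaled.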
V1R ag counter: activates human V1a receptor in oxytocin agonist counter-screen | P37288 | CHO-V1R cells, Fluo-8 calcium fluorescence, agonist mode; 0% DMSO, 100% 3 nM vasopressin | activation, % at 3 µM | actives 0.25% (n = 320,000) | AID 2797;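 active = activation above the mean activation of all tested compounds plus 3 SD, per screening run, cut at about 20% in these data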;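 note: signal is peak over basal fluorescence ratio across a 100 second FLIPR read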
Target sequence (P37288 whole entry, looked up): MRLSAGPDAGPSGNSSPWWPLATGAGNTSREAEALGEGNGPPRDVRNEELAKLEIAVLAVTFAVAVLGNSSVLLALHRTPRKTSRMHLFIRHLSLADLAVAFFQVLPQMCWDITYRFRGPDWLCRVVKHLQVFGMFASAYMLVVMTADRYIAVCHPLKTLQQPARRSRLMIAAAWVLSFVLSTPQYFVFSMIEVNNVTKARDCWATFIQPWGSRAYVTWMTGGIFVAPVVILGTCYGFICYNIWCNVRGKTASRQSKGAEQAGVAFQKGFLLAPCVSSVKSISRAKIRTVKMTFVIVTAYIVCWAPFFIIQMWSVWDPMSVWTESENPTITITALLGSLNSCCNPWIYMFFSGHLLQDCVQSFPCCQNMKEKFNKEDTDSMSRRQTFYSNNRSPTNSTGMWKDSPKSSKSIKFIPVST
TAAR1 antag: human TAAR1 antagonism; CHO RD-HGA16 TAAR1, Fluo-8 calcium fluorescence, antagonist; inhibition, % at 3 µM; actives 1.5% (n = 360,000); AID 624466;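 active = inhibition above a per-plate cutoff, the mean inhibition of test compounds on that plate plus 3 SD, cut at about 49% in these data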;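 note: 0% = DMSO plus EC80 beta-PEA response and 100% = DMSO alone without agonist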
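Assay system: RD-HGA16 CHO cells with stable hTAAR1 and Gα16 / Reagent: EC80 β-phenethylamine stimulus / Doses: 3 µM, single point / Timing: dye loading 75 min at 37 °C, then 30 min room temperature / Measured by: Fluo-8 intracellular calcium dye fluorescence, real-time kinetic reads / Controls: vehicle wells and EC80 agonist wells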
OXTR potentiate: potentiates the human oxytocin receptor response; CHO-OTR cells, Fluo-8 calcium fluorescence, potentiator mode; 0% = oxytocin EC15, 100% = EC100; activation, % at 3 µM; P30559; actives 0.061% (n = 320,000);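 active = activation above that plate's cutoff, the mean activation of tested compounds plus 3 SD, cut at about 6.6% in these data, passing the limit was not always enough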;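 note: 100% uses oxytocin at 75 nM as the full agonist control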
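Material: human OTR in CHO cells. Compound: 3.0 µM, one dose. Timing: compound 6 min at room temperature before oxytocin, 100 s read. Evaluation: % activation of max/min ratio relative to oxytocin controls. Replication: single well per compound, singlicate. Signal: Fluo-8 calcium dye fluorescence.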
OXTR agonist: agonists of human oxytocin receptor; CHO-OTR cells, Fluo-8 calcium fluorescence; normalized: DMSO 0%, oxytocin 100%; activation, % at 3 µM; actives 0.32% (n = 320,000);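 active = activation above the mean of all tested compounds plus 3 SD, cutoff set per screening run, cut at about 20% in these data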;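 note: peak over basal fluorescence ratio from a 100 s FLIPR kinetic read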
* hit, by the source's call; nt = no result shown; ! = not active in a repeat.

SMILES	TAAR1 agonist	V1R ag counter	TAAR1 antag	OXTR potentiate	OXTR agonist
CCOC(=O)N1CCN(C(=O)C[C@H]2C[C@@]3(C(=O)OC)C(=C[C@H](C(C)(C)C)O[C@@H]3C)N(Cc3ccc4c(c3)OCO4)C2=O)CC1	-2	nt	-11	nt	nt
CCOC(=O)C1CCCN(C(=O)COc2ccccc2O)C1 (stereo not drawn)	43*	1	31	-2	1
CC(C)N(Cc1cnn(C)c1)Cc1nc(-c2ccc(Cl)cc2)no1	-1	2	3	-13	0
C#CCOCCOCCOCCNc1nc(N2CCN(C(=O)CCCCCCCCCCNC(=O)Cn3cc(C[C@@H](C)O)nn3)CC2)nc(N2CCN(C(=O)CCCCCCCCCCNC(=O)[C@@H](CCC(=O)O)n3cc(CCCCCN)nn3)CC2)n1	3	15	5	-9	3
CC1=NN(c2ccccc2)C(=O)/C1=C\N1CC(C)OC(C)C1 (stereo not drawn)	98*	0	70*	2	1
COc1ccc(Nc2nnc(-c3ccc4c(c3)OCO4)o2)cc1	3	nt	2	nt	nt
O=c1[nH]c2ccc(NC(=S)NCCc3ccccc3)cc2[nH]1	41*	0	29	-4	0
COc1cc(OC)c(OC)cc1/C=C1\CC(C)C/C(=C\c2cc(OC)c(OC)cc2OC)C1=O (stereo not drawn)	11	4	51*	-19	3
COc1cccc(-c2cc(C(=O)Nc3ccc(N(C)C(C)=O)cc3)c3cc(Br)ccc3n2)c1	8	1	60*	-7	1
Cc1ccc(S(=O)(=O)N2CCC(C(=O)OCC(=O)N3CCCC3=O)CC2)cc1C	0	0	-30	-18	-2
COC(=O)C1=C(C)NC(C)=C(C(=O)OCCN(C)Cc2ccccc2)C1c1cccc([N+](=O)[O-])c1 (stereo not drawn)	-1	-1	49*	-9	-1
O=C(NCc1nc2ccccc2[nH]1)C1=C[C@@H](c2csc3ccccc23)C[C@@H](OCc2ccc(CO)cc2)O1	19	1	48	-20	0
O=C1C(Oc2ccc(Cl)cc2)C(c2ccc3c(c2)OCO3)N1CC1CCCO1 (stereo not drawn)	14	4	50*	-20	0
O=C(COC(=O)/C=C/c1ccccc1)Nc1ccc2c(c1)OCCO2	4	1	-3	-4	1
O=C(CCC(=O)Nc1ccccc1)NNC(=O)c1cccs1	39*	0	6	3	0
COc1ccc(NC(=O)Nc2ccc(F)c(F)c2)c(OC)c1	1	3	12	-2	0
COc1cccc(N2CCN(C(=O)c3cn(Cc4ccccc4)nc3-c3cccnc3)CC2)c1	8	2	-8	-6	1
O=C(COc1cccc(NC(=O)c2cccc([N+](=O)[O-])c2)c1)c1ccc(Br)cc1	19	2	83*	-13	1
Cc1cccc(OCC(=O)NNc2c3ccccc3nc3ccccc23)c1	16	3	61*	-12	1
O=C(CSCc1ccc(Br)cc1)NCCc1ccccc1	40*	-1	-5	1	-2
CCOC(=O)c1ccc(NC(=O)c2cccc(S(=O)(=O)N3c4ccccc4CC3C)c2)s1 (stereo not drawn)	0	1	63*	-6	1
CC(C)(C)C1=CC(CC(N)=O)(C(C)(C)C)OC1=O (stereo not drawn)	2	nt	-23	nt	nt
C=CCN1C=C(C(=O)OCC)C(=O)CC1	0	nt	-8	nt	nt
CC(=O)OC[C@@H]1CN(Cc2cccc(C(F)(F)F)c2)C[C@H](n2cnc3c(NCc4ccco4)ncnc32)O1	9	nt	56*	nt	nt
Cc1c(C(=O)NCc2cccnc2)oc2ccc(S(=O)(=O)N3CCC4(CC3)OCCO4)cc12	2	4	2	0	5
SMILES	TAAR1 agonist	V1R ag counter	TAAR1 antag	OXTR potentiate	OXTR agonist
CCN1CCN(Cc2ccc(NC(=O)c3cc(NC(=O)c4cc5cccc(OC)c5o4)cc(OC)c3)cc2C(F)(F)F)CC1	11	2	59*!	-4	3
CCOc1ccc(N=C2NC(=O)S/C2=C\c2ccc(N(C)C)cc2)cc1	24	13	57*	-11	3
Nc1ccn([C@@H]2O[C@H](C(=O)N[C@H](Cc3ccccc3)C(=O)N3CCN(CCO)CC3)[C@@H](O)[C@H]2O)c(=O)n1	2	nt	-7	nt	nt
COc1ccc(CCNc2nc(-c3cccnc3)nc3ccccc23)cc1OC	15	2	63*	-12	0
CC[C@H](C)[C@H](NC(=O)CNC(=O)COc1cc2c(c3oc(=O)cc(C)c13)CCC(C)(C)O2)C(=O)O	4	1	-14	-8	1
CC(C)(C)C(=O)NCCCc1nc2ccccc2n1CCCOc1ccc(Cl)cc1	19	8	66*	-8	9
CCCCCC(=O)N1C[C@@H](n2cc(C3CC3)nn2)[C@H](O)C[C@@H]1c1ccccc1	4	nt	0	nt	nt
O=C(O)c1ccc(NC(=O)c2cn(-c3ccccc3)nc2-c2cccc(Cl)c2)cc1	6	0	52*	-10	0
Cc1ccc(-c2noc(CCC(=O)NCCCN3CCN(c4cccc(Cl)c4)CC3)n2)cc1	12	21*	29	-21	31*
O=C(c1ncn(Cc2ccccc2)c1C(=O)N1CCc2ccccc2C1)N1CCc2ccccc2C1	41*	0	45	-5	-1
Cc1ccc(O)c(C(=O)c2cc(C#N)c(=O)n(Cc3ccccc3)c2)c1	5	2	-1	-6	3
CCN(Cc1cc2ccccc2[nH]c1=O)S(=O)(=O)c1ccc(OC)cc1	6	9	-18	-4	1
COc1ccc(/C=N/NC(=O)c2c(-c3ccccc3)noc2C)cc1[N+](=O)[O-]	4	9	13	-10	4
CC(=O)Nc1cccc(NC(=O)c2cc(-c3ccccn3)nc3ccc(Cl)cc23)c1	9	0	65*	-1	0
Cc1ccc2nc(-c3ccccc3)c(Cc3cccc(Cl)c3)n2c1	1	nt	3	nt	nt
CCCNS(=O)(=O)c1cccc(C(=O)OCc2cc(=O)oc3cc(OC)ccc23)c1	9	8	52*	-29	9
COc1ccc(NC(=O)CCCOc2ccc(Cl)c(C)c2)cc1S(=O)(=O)N1CCOCC1	15	11	26	-10	14
Cc1ccc(NC(=O)c2ccc(OC(=O)c3ccco3)cc2)cc1	4	1	-3	-7	0
O=[N+]([O-])c1cc([N+](=O)[O-])c2cc(-c3cccnc3)[nH]c2c1	19	3	49*	-4	3
CCC1C/C(=C\c2cc(OC)c(OC)cc2OC)C(=O)/C(=C/c2cc(OC)c(OC)cc2OC)C1 (stereo not drawn)	nt	3	nt	-16	1
COc1ccc(-c2cc(C(=O)N3CCC3)c3ccccc3n2)cc1OC	7	-1	17	-12	-2
CCOc1ccc(C(C(=O)NCC2CCCO2)N(C(=O)c2snc(C(N)=O)c2N)c2ccc(F)cc2)cc1 (stereo not drawn)	28	1	49*	-21	1

Bioassay records (PubChem)
